In PMC6426238 (Helvetica chimica acta, 2018):

Tests used:
Caco2-cells = conditions: degraded cyanophycin dipeptides; cited from earlier work
Plasmodium berghei = assay: parasitaemia reduction after intravenous tail-vein injection to infected mice; format: in vivo; conditions: P. berghei-infected mice
How it was run: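 Single intravenous injection into the tail vein of mice, either uninfected or infected with Plasmodium berghei. Test compound was given in 0.9% NaCl at 0.01 ml/g body weight, with doses in μmol/kg. Oligo-arginine TFA salts were treated with Amberlyst A-26 (OH form) resin to remove TFA. Doses refer to the free peptide unless a TFA salt is stated. Read-outs were acute signs (death and its timing, heart rate, ataxia) and parasitaemia reduction in infected mice.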

MCF-7 cells = assay: cell penetration by confocal fluorescence microscopy; format: cell-based; conditions: FAM-labeled peptides, membrane stain R18
How it was run: (§1)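 FAM-labelled octa-Adp derivatives (side chains as free carboxylic acids, esters or amides) were purified by preparative HPLC. Unless stated otherwise, TFA counter-ions were removed with OH-form anion-exchange resin before use.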

HEK293 cells = assay: as above; format: cell-based; conditions: FAM-labeled peptides, membrane stain R18
How it was run: as §1

Compound	cell permeability (CFM) (MCF-7 cells)	cell permeability (CFM) (HEK293 cells)	absorption by Caco2-cells (Caco2-cells)	also measured
N=C(N)NCCC[C@H](NC(=O)CC(N)C(=O)O)C(=O)O (stereo partly drawn) [H-Adp-OH, H-βAsp-αArg-OH]			absorbed	
O=CN(O)CCCP(=O)(O)O [Na-fosmidomycin, fosmidomycin]				Parasitaemia reduction (Plasmodium berghei; i.v. dose 1.5·10^4 μmol/kg): No parasitaemia reduction (Parasitaemia reductions < 20% must be considered non-significant in this investigation: ‘no parasitaemia reduction’); Parasitaemia reduction (Plasmodium berghei; i.v. dose 1.5·10^6 μmol/kg): 95% Parasitaemia reduction; Parasitaemia reduction (Plasmodium berghei; i.v. dose 5·10^3 μmol/kg): No parasitaemia reduction (Parasitaemia reductions < 20% must be considered non-significant in this investigation: ‘no parasitaemia reduction’); Parasitaemia reduction (Plasmodium berghei; i.v. dose 5·10^5 μmol/kg): 72% Parasitaemia reduction
NCCCC[C@H](NC(=O)C[C@H](N)C(=O)O)C(=O)O [β-Asp-Lys]			absorbed	

Further lines, with some results ahead:

cell permeability (CFM) (MCF-7 cells)	cell permeability (CFM) (HEK293 cells)	Compound	absorption by Caco2-cells (Caco2-cells)	also measured
mediocre to high cell permeability	mediocre to high cell permeability	FAM-(Adp(NMe2))8-NH2 [Compound 9]		
mediocre to high cell permeability	mediocre to high cell permeability	FAM-(Adp(OMe))8-NH2 [Compound 8]		
does not enter the cells at all	does not enter the cells at all	FAM-Adp8-NH2 [Compound 7]		
